Laboratory results published in ChEMBL document CHEMBL1121809, “Cyclic guanidines. 14. Imidazo[1,2-a]thienopyrimidin-2-one derivatives as blood platelet aggregation inhibitors” (J Med Chem, 1981).
Values joined by “and” are separate entries in the source; they are usually repeats but may differ in a detail not shown here. Identical values can stand only once.

Experiments:
Rattus norvegicus [1] = test: Effect on heart rate in rat after an oral dose at 50 mg/kg; format: functional
How it was run: (§1)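 Male Wistar-Imamichi rats, 250 g, were given the compound orally at (50 mg/7.5 mL)/kg as a suspension in 0.5% CMC or 0.5% Tween 80. Systolic pressure and heart rate were taken by tail-cuff after prewarming at 55–60 °C for 3 min, before dosing and at set times after. Five rats per group, mean ± SD. Pressure is reported as decrease and heart rate as percent change.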

Rattus norvegicus [2] = test: Effect of compound on heart rate in rat after an oral dose at 50 mg/kg (6h after dose); format: functional; how it was run: as §1
Rattus norvegicus [3] = test: Effect of compound on systolic blood pressure in rat after an oral dose at 50 mg/kg (24h after dose); format: functional, Artery; how it was run: as §1
Rattus norvegicus [4] = organism: Rattus norvegicus; test: In vitro inhibition of collagen-induced blood platelet aggregation; format: functional
How it was run: (§2)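 Rat PRP (about 5 × 10⁵ platelets/μL) was preincubated with compound added in saline or MeOH. Aggregation was started with bovine tendon collagen suspension in Tris buffer (absorbance 0.270 at 420 nm; lag 2–3 min). Read at 30 °C, 1100 rpm, as initial maximal rate ΔA/min. EC50 is the concentration giving 50% inhibition.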

Rattus norvegicus [5] = test: Ex vivo inhibition of ADP-induced blood platelet aggregation in rat was measured 2 hr after administration of vehical alone (delta A/min *10e 3); format: functional
Rattus norvegicus [6] = test: Effect on systolic blood pressure in rat after an oral dose at 50 mg/kg (6h after dose); format: functional, Artery; how it was run: as §1
Rattus norvegicus [7] = test: Ex vivo inhibition of collagen-induced blood platelet aggregation in rat was measured 2 hr after administration of vehical alone; format: functional
How it was run: (§3)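 Overnight-fasted rats were dosed orally at (50 mg/10 mL)/kg in 0.5% Tween 80; controls got vehicle at 10 mL/kg. PRP was made from carotid citrated blood 2 h later under pentobarbital. Collagen suspension (absorbance 0.270 at 420 nm) drove aggregation at 30 °C, 1100 rpm. Read-out was the initial maximal rate of absorbance fall (ΔA/min). Inhibition percent is versus controls; 5–7 rats, mean ± SD.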

Rattus norvegicus [8] = test: Effect on heart rate in rat after an oral dose at 50 mg/kg (3h after dose); format: functional; how it was run: as §1
Rattus norvegicus [9] = test: (§4) Ex vivo inhibition of collagen-induced blood platelet aggregation in rat was measured 2 hr after oral administration of 50 mg/kg; format: functional; how it was run: as §3
Rattus norvegicus [10] = test: Effect on systolic blood pressure in rat after an oral dose at 50 mg/kg (1h after dose); format: functional, Artery; how it was run: as §1
Rattus norvegicus [11] = test: Effect on systolic blood pressure in rat after an oral dose at 50 mg/kg (3h after dose); format: functional, Artery; how it was run: as §1
Rattus norvegicus [12] = test: Effect on heart rate in rat after an oral dose at 50 mg/kg (4h after dose); format: functional; how it was run: as §1
Rattus norvegicus [13] = test: Effect on systolic blood pressure in rat after an oral dose at 50 mg/kg (5h after dose); format: functional, Artery; how it was run: as §1
Rattus norvegicus [14] = test: Effect of compound on heart rate in rat after an oral dose at 50 mg/kg (5h after dose); format: functional; how it was run: as §1
Rattus norvegicus [15] = test: Effect on systolic blood pressure in rat after an oral dose at 50 mg/kg (4h after dose); format: functional, Artery; how it was run: as §1
Rattus norvegicus [16] = test: Effect on heart rate in rat after an oral dose at 50 mg/kg (1h after dose); format: functional; how it was run: as §1
Rattus norvegicus [17] = test: Effect on systolic blood pressure in rat after an oral dose at 50 mg/kg; format: functional, Artery; how it was run: as §1
Rattus norvegicus [18] = organism: Rattus norvegicus; test: In vitro inhibition of ADP-induced blood platelet aggregation; format: functional
How it was run: (§5)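 Rat carotid citrated blood was spun at 230g for 7 min to give PRP, adjusted with PPP to about 5 × 10⁵ platelets/μL. Compound in saline or MeOH was added before 10 μM ADP in Tris-HCl/NaCl pH 7.4 with CaCl₂. Aggregation was read at 30 °C, 1100 rpm, as maximal ΔA. EC50 is the concentration giving 50% inhibition.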

Rattus norvegicus [19] = test: Effect of compound on heart rate in rat after an oral dose at 50 mg/kg (24h after dose); format: functional; how it was run: as §1
Rattus norvegicus [20] = organism: Rattus norvegicus; test: Inhibition of collagen-induced blood platelet aggregation in rat; format: functional; how it was run: as §2
Rattus norvegicus [21] = organism: Rattus norvegicus; test: Inhibition of ADP-induced blood platelet aggregation in rat; format: functional; how it was run: as §5
Rattus norvegicus [22] = test: Inhibition of ADP-induced blood platelet aggregation in rat given compound at an oral dose of 50 mg/kg (delta A/min *10e 3); format: functional
Rattus norvegicus [23] = test: Inhibition of ADP-induced blood platelet aggregation in rat given vehicle at an oral dose of 50 mg/kg (delta A/min *10e 3); format: functional
Rattus norvegicus [24] = test: as §4; format: functional; how it was run: as §3
Rattus norvegicus [25] = organism: Rattus norvegicus; test: Inhibition of arachidonic acid-induced blood platelet aggregation in rat; format: functional
How it was run: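 Rat PRP was stimulated with arachidonic acid at 30 °C under stirring, with compound added before the agonist. EC50 was estimated from inhibition at three to six concentrations and is the mean of two to three experiments.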

Rattus norvegicus [26] = test: Effect of compound on heart rate in rat after an oral dose at 50 mg/kg; format: functional; how it was run: as §1
Rattus norvegicus [27] = test: Inhibition of collagen-induced blood platelet aggregation in rat was measured given compound at an oral dose of 50 mg/kg (delta A/min *10e 3); format: functional; how it was run: as §3
[28] = Inhibition of collagen-induced blood platelet aggregation in human; format: functional
How it was run: (§6)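 In vitro aggregation used human platelets. EC50 was estimated from inhibition at three to six compound concentrations and is the mean of two to three experiments.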

[29] = Inhibition ofADP-induced blood platelet aggregation in human; format: functional
How it was run: (§7)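 In vitro platelet aggregation test. EC50 was estimated from the inhibition rate at three to six compound concentrations and given as the mean of two to three experiments.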

Rattus norvegicus [30] = test: Effect of compound on systolic blood pressure in rat after an oral dose at 50 mg/kg (1h after dose); format: functional, Artery; how it was run: as §1
Rattus norvegicus [31] = organism: Rattus norvegicus; test: Inhibition of thrombin-induced blood platelet aggregation in rat; format: functional
How it was run: (§8)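 Rat PRP was prepared from citrated carotid blood of male Wistar-Imamichi rats (250 g) under pentobarbital anesthesia, spun at 230g for 7 min, and adjusted with PPP to about 5 × 10⁵ platelets/μL. Aggregation was read turbidimetrically at 30 °C with 1100 rpm stirring. Compound in saline or MeOH was added before the agonist. EC50 was estimated from inhibition at three to six concentrations, as the mean of two to three experiments.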

Rattus norvegicus [32] = test: Inhibition of collagen-induced blood platelet aggregation in rat was measured given vehicle at an oral dose of 50 mg/kg (delta A/min *10e 3); format: functional; how it was run: as §3
Oryctolagus cuniculus = organism: Oryctolagus cuniculus; test: Inhibition of serotonin/epinephrine-induced blood platelet aggregation in rabbit; format: functional; how it was run: as §7
[33] = Inhibition of ADP-induced blood platelet aggregation in human; format: functional; how it was run: as §6
Rattus norvegicus [34] = test: Effect of compound on heart rate in rat after an oral dose at 50 mg/kg/5h after dose); format: functional; how it was run: as §1
Rattus norvegicus [35] = test: Effect of compound on heart rate in rat after an oral dose at 50 mg/kg (2h after dose); format: functional; how it was run: as §1
Rattus norvegicus [36] = test: Effect of compound on heart rate in rat after an oral dose at 50 mg/kg (24h after dose); Not mention; format: functional, organism-based; set-up: dose 50 mg/kg; how it was run: as §1
Rattus norvegicus [37] = organism: Rattus norvegicus; test: Inhibition of thrombin-induced blood platelet aggregation in rat; Not mention; format: functional; how it was run: as §8

Row | EC50 (Rattus norvegicus [4]) [nM] | EC50 (Rattus norvegicus [18]) [nM] | EC50 (Rattus norvegicus [21]) [nM] | EC50 (Rattus norvegicus [25]) [nM] | SMILES | Initial heart rate (Rattus norvegicus [1]) [bts min-1] | Change in heart rate (Rattus norvegicus [2]) [%] | Decrease in blood pressure (Rattus norvegicus [3]) | Decrease in blood pressure (Rattus norvegicus [6]) | Delta A/min (Rattus norvegicus [7]) | Change in heart rate (Rattus norvegicus [8]) [%] | Delta A/min (Rattus norvegicus [9]) | Decrease in blood pressure (Rattus norvegicus [10]) | Decrease in blood pressure (Rattus norvegicus [11]) | Change in heart rate (Rattus norvegicus [12]) [%] | Decrease in blood pressure (Rattus norvegicus [13]) | Change in heart rate (Rattus norvegicus [14]) [%] | Decrease in blood pressure (Rattus norvegicus [15]) | Change in heart rate (Rattus norvegicus [16]) [%] | Initial blood pressure (Rattus norvegicus [17]) [mmHg] | Delta A/min (Rattus norvegicus [24]) | further results
1 | 20 | 800 | – | – | O=C1CN2Cc3c(ccc(Cl)c3Cl)N=C2N1 [ANAGRELIDE] | 377 | 33 | 13 | 14 | 0.188 | 31 | 0.126 ΔA/min | 11 | 16 | 37 | 14 | 31 | 14 | 28 | 130 | – | Delta A/min (Rattus norvegicus [5]): 150
2 | 70 | 2000 | 2000 | 500 | Cl.O=C1CN2Cc3c(sc4c3CCCC4)N=C2N1 | 467 | – | 4 | 6 | – | 8 | – | – | 8 | 12 | 9 | 9 | 8 | 4 | 122 | 0 | Change in heart rate (Rattus norvegicus [19]): -1%; EC50 (Rattus norvegicus [20]): 70 nM; Delta A/min (Rattus norvegicus [22]): 141; Delta A/min (Rattus norvegicus [23]): 115; Change in heart rate (Rattus norvegicus [26]): 9%; Delta A/min (Rattus norvegicus [27]): 0; EC50 [28]: 1200 nM and 400 nM; EC50 [29]: 2200 nM; Decrease in blood pressure (Rattus norvegicus [30]): 4; EC50 (Rattus norvegicus [31]): 3000 nM; Delta A/min (Rattus norvegicus [32]): 156; EC50 (Oryctolagus cuniculus): 3000 nM; EC50 [33]: 2200 nM
3 | 800 | 5000 | – | 500 | Cc1cccc2c1CN1CC(=O)NC1=N2 | 464 | 19 | 12 | 35 | 0.244 | 17 | – | 23 | 26 | – | 34 | – | – | 18 | – | 0.11 ΔA/min | Change in heart rate (Rattus norvegicus [19]; 50 mg/kg): 19% and -1%; Change in heart rate (Rattus norvegicus [34]): 18%; Change in heart rate (Rattus norvegicus [35]): 20%; EC50 [28]: 700 nM; EC50 [29]: 1700 nM and 10000 nM; EC50 (Rattus norvegicus [31]): 3000 nM; EC50 (Oryctolagus cuniculus): 3000 nM
4 | 600 | 48000 | 48000 | – | CC1C(=O)NC2=Nc3sc4c(c3CN21)CCCC4.Cl (stereo not given) | 440 | – | – | – | 0.18 | 2 | 0.002 ΔA/min | 24 | 14 | 4 | 4 | 4 | 11 | 5 | 128 | – | Change in heart rate (Rattus norvegicus [36]): Not mention; EC50 (Rattus norvegicus [37]): Not mention
